The record followed here is ChEMBL document CHEMBL1140706, “A Novel iron-chelating derivative of the neuroprotective peptide NAPVSIPQ shows superior antioxidant and antineurodegenerative capabilities” (J Med Chem, 2008).

Series [1] is described as follows: Iron chelating activity by ferrozine method. It is filed as functional. A digest of the protocol: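 Competition with ferrozine for Fe(II) in 5% ammonium acetate buffer, pH 6.9. Compound (100–600 µM, duplicate) preincubated 30 min with 15 µM FeSO4, then 60 µM ferrozine added for 1 h at ambient temperature. Absorbance read at 562 nm with blank subtracted. Chelating effect % = [1 − sample/control] × 100. n = 3 in duplicate.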

The nature of series [2]: Effect on iron-induced hydroxyl radical generation assessed as increase in PBN-OH radical spin adduct concentration at 600 uM. It is filed as functional. The essentials: (§1)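 Fenton system of 100 µM FeSO4, 200 µM H2O2 and 35 mM PBN spin trap. Compound added 2 min before H2O2. EPR spectrum recorded at room temperature in a quartz flat cell. PBN-OH spin adduct level estimated from peak intensity of the middle field doublet and expressed as percent of control. Mean ± SEM, n = 3.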

In series [3] the test system is Brain. Nature of the series: Inhibition of iron/ascorbate-induced lipid peroxidation in Sprague-Dawley rat brain mitochondrial membrane homogenate at 100 uM. It is filed as functional, tissue-based. A digest of the protocol:
(§2)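 Crude mitochondrial fraction from brains of male Sprague-Dawley rats (250–300 g). Assay in 25 mM Tris-HCl pH 7.5 with 25 µM ascorbate, 40 µg protein, 1.5 µM FeSO4 and compound (10–750 µM). Shaken 2 h at ambient temperature, then TCA stop and TBA at 95 °C for 30 min. Read at 532 nm, blank subtracted, percent of control. n = 3 in duplicate.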

Series [4] deals with SH-SY5Y. In words: Neuroprotective activity against hydrogen persoxide-induced cell death in human SH-SY5Y cells upto 10 uM by MTT assay. Format: ADME, cell-based. The essentials:
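SH-SY5Y cells seeded at 0.5 × 10^4 per well in MEM/F-12 with 10% FCS and allowed to attach for 24 h. Compound added immediately before 80 µM H2O2, then 24 h at 37 °C. MTT for 2 h, then SDS/HCl lysis for 24 h, read at 570/650 nm. Viability expressed as percent of cells not treated with H2O2. n = 7 over two experiments.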

Series [5] in a line: Effect on iron-induced hydroxyl radical generation assessed as reduction in EPR signals relative to control. It is filed as functional. Set-up: scale not given: the % may be the effect or the level left. The essentials:
as §1

Series [6] relates to Brain. In words: Inhibition of iron/ascorbate-induced lipid peroxidation in Sprague-Dawley rat brain mitochondrial membrane homogenate. It is filed as functional, tissue-based. The essentials: as §2
Series [7] is described as follows: Effect on iron-induced hydroxyl radical generation assessed as reduction in EPR signals. It is filed as functional. A digest of the protocol:
as §1

Series [8] is described as follows: Effect on iron-induced hydroxyl radical generation assessed as reduction in EPR signals at 300 uM relative to control. It is filed as functional. Set-up: scale not given: the % may be the effect or the level left. A digest of the protocol:
as §1

Series [9] deals with Brain. Nature of the series: Inhibition of iron/ascorbate-induced lipid peroxidation in Sprague-Dawley rat brain mitochondrial membrane homogenate at 15 uM. Format: functional, tissue-based. The essentials: as §2
Series [10] relates to SH-SY5Y. In words: Neuroprotective activity against hydrogen persoxide-induced cell death in human SH-SY5Y cells assessed as cell viability at 1 uM by MTT assay relative to control. It is filed as cell-based. To be noted: read-out: Activity. The essentials: (§3)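 SH-SY5Y cells grown in 1:1 Eagle MEM/Ham's F-12 with 10% FCS, 37 °C, 5% CO2; seeded 0.5 × 10^4 cells/well, attached 24 h. Compounds or vehicle added just before 80 µM H2O2. After 24 h at 37 °C, MTT added for 2 h, then SDS/HCl for a further 24 h; absorbance read at 570/650 nm. Viability expressed as percent of cells not treated with H2O2.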
Background: Tetrazolium dyes change colour on reduction, which living cells bring about.

Series [11] relates to SH-SY5Y. In words: Neuroprotective activity against hydrogen persoxide-induced cell death in human SH-SY5Y cells assessed as cell viability at 10 uM by MTT assay relative to control. As to conditions: read-out: Activity. Format: cell-based. The essentials: as §3

Active and inactive are the calls of the source. The rule behind the calls is not given here.

In the case of `CC[C@H](C)[C@H](NC(=O)[C@H](CO)NC(=O)[C@@H](NC(=O)[C@@H]1CCCN1C(=O)[C@H](C)NC(=O)[C@@H](N)CC(N)=O)C(C)C)C(=O)N1CCC[C@H]1C(=O)N[C@@H](CCC(N)=O)C(=O)NO`, half-maximal inhibition in [1] (IC50) required 360 µM. The outcome (in series [2]; with Brain [3]) was inactive.
As for `CC[C@H](C)[C@H](NC(=O)[C@H](CO)NC(=O)[C@@H](NC(=O)[C@@H]1CCCN1C(=O)[C@H](C)NC(=O)[C@@H](N)CC(=O)NO)C(C)C)C(=O)N1CCC[C@H]1C(=O)N[C@@H](CCC(N)=O)C(=O)NO`, the Activity result in the series with SH-SY5Y [4] is “Non-toxic”; in [5] it was 28%; in series [8] (600 uM, in the assay text read “at 600 uM” for “at 300 uM”), 28%. Further, the IC50 – broadly, the point on the concentration scale where inhibition reaches its midpoint – in series [1] was determined as 170 µM; in the series with Brain [6] it was 340 µM; in series [7] it was 150 µM. The result with Brain [3] was inactive.
Regarding `CC[C@H](C)[C@H](NC(=O)[C@H](CO)NC(=O)[C@@H](NC(=O)[C@@H]1CCCN1C(=O)[C@H](C)NC(=O)[C@@H](N)CC(=O)NO)C(C)C)C(=O)N1CCC[C@H]1C(=O)N[C@@H](CCC(N)=O)C(=O)O`, in series [1], the IC50 was 360 µM. Also, the result (in series [2]; in the series on Brain [3]) was inactive.
`CC(=O)N(O)CCCCCNC(=O)CCC(=O)N(O)CCCCCNC(=O)CCC(=O)N(O)CCCCCN` [DEFEROXAMINE] registered an IC50 in series [1] of 10 µM. Also, the result in the series with Brain [9] was Active. Further, in the series with SH-SY5Y [10], the viability at 1 µM turned out to be 76%. Also, in the series with SH-SY5Y [11], the viability at 10 µM stood at 76%. The Activity in series [8] (300 uM) was 12%.
